Source: PubChem (The Scripps Research Institute Molecular Screening Center)
This is a sample that favours compounds with a hit; in the whole collection about 0.74% have one here.
Tn7 DDE FP – inhibitors of Tn7 peptide binding to human fibrin DD(E); AID 720508; actives 0.13% (n = 370,000); P02675; inhibition, % at 8.3 µM; FP displacement of FITC-Tn7 peptide from fibrin DD(E); 0% = median of compound wells per plate;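 active = inhibition above the mean of compounds falling within the control limits plus 3 SD of them, cut at about 14% in these data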;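 also: 0% = plate median of compound wells and 100% = 10 µM Aha-Tn7 peptide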
Target sequence (P02675 whole entry, looked up): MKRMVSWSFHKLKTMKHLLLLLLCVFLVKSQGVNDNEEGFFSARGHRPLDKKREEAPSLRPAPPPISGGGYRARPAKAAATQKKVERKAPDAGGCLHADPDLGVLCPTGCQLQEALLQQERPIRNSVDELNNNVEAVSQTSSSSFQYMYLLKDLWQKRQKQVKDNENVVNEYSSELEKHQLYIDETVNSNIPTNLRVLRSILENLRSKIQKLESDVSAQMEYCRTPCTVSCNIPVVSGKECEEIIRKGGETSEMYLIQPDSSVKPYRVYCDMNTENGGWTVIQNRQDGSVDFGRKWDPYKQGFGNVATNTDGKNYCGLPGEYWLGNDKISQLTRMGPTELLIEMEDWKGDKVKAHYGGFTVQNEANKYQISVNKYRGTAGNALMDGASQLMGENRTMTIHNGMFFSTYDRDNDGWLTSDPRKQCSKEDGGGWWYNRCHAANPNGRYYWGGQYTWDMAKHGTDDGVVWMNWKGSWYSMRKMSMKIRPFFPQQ
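Assay system: Fibrin-DD(E) protein isolated from polymerized human fibrin clots; read-out basis: percent inhibition; medium: Tris/NaCl/CaCl2 buffer, pH 7.8; signal: FP measurement; incubation: 10 min plus 3 h, room temperature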
Tn6 DDE FP – disrupts Tn6 cyclic peptide binding to fibrin D-Dimer-E complex | inhibition, % at 8.3 µM | Fibrin DD(E) TRITC-Tn6 fluorescence polarization displacement | AID 720509 | actives 0.21% (n = 370,000);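 active = inhibition above a per-campaign cutoff: mean of compounds within control limits plus 3 SD, cut at about 15% in these data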;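 also: 0% = median of all compound wells on the plate and 100% = blocking peptide control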
ARFGAP1 inh – inhibits rat ARF GTPase activating protein 1. Arfgap1-stimulated ARF1 GTP hydrolysis, GDP FP detection. inhibition, % at 16.5 µM. actives 0.26% (n = 360,000);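 active = inhibition above a per-plate limit, mean inhibition of low control wells plus 3 SD, cut at about 25% in these data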;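 also: 0% = DMSO wells with enzyme and 100% = wells lacking Arfgap1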
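Material – truncated rat Arfgap1 GAP domain · Buffer or medium – HEPES-based buffer, pH 7.5 · Reagent – human ARF1(Δ1-17)-GTP substrate · Dosing – 16.5 µM single point, 1.26% DMSO · Schedule – GTP hydrolysis reaction 2 h at 25 °C · Technique – GDP detection by fluorescence polarization · Benchmarks – No-Arfgap1 wells (100%) versus DMSO full-reaction wells (0%) · Repeats – single replicate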
ASAP1 GAP inh – inhibitors of human ASAP1 ArfGAP activity. Q9ULH1. ASAP1-stimulated ARF1 GTP hydrolysis, GDP FP detection. inhibition, % at 16.5 µM. actives 0.19% (n = 360,000); in the data active = inhibition above about 25%;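 also: 0% = vehicle with enzyme and substrate and 100% = no enzyme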
ARFGAP1 confirm – confirmation of rat ARFGAP1 inhibitors | shares compounds with ARFGAP1 inh | actives 30% (n = 890) | ARFGAP1-stimulated ARF1 GTP hydrolysis, GDP tracer FP | inhibition, % at 16.5 µM;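 active = average inhibition over triplicates above the hit cutoff set in the earlier primary screen, cut at about 25% in these data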;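 also: 0% = Arfgap1 plus ARF1-GTP with DMSO and 100% = wells lacking Arfgap1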
An asterisk follows results filed as active; . = no result shown.

SMILES	Tn7 DDE FP	Tn6 DDE FP	ARFGAP1 inh	ASAP1 GAP inh	ARFGAP1 confirm
Cc1c(Cl)sn(-c2ccc(Cl)cc2)c1=O	2.9	4.6	29.9*	8.8	7.9
Cc1cc2cc(CNC(=O)c3ccc(Br)o3)ccc2n1C	-1.5	14.6	0.3	0.2	.
CC(C)Oc1ccc(CCC(=O)N/N=C/c2ccc3c(c2)OCO3)cc1	1.5	-2.2	31.6*	0.6	-1.3
COC(=O)[C@]12C[C@H](CC(=O)N3CCN(C(=O)c4ccco4)CC3)C(=O)N(Cc3cccc4ccccc34)C1=C[C@H](COCc1ccccc1)O[C@@H]2C	6.2	-0.9	.	.	.
COC(=O)C1=C(C)N(Cc2cccc(C(F)(F)F)c2)C(=NCc2ccc(C(F)(F)F)cc2)NC1c1cccc(F)c1 (stereo unspecified)	-10.8	-8.1	29.4*	2.7	5.6
Cc1ccc(OCc2nnc(SCC(=O)Nc3ccc(S(N)(=O)=O)cc3)n2-c2ccc(Cl)cc2)cc1	-4.6	-1.5	.	.	.
COC(=O)C1CN(Cc2cn(Cc3ccc(C)cc3)nn2)CCS(=O)(=O)N1Cc1ccc(Cl)cc1 (stereo unspecified)	-4.5	9.8	.	.	.
O=C(OC12CCCN(C1)/C(=C/c1ccncc1)C2)C1CCCCC1 (stereo unspecified)	-2.0	3.4	.	.	.
CC(C)N(Cc1nc(-c2ccc(Cl)cc2)no1)Cc1nccn1C	-3.9	1.7	24.7*	-12.2	3.7
C=CC[C@H]1c2ccccc2[C@H]2N3N=Cc4ccccc4[C@H]3[C@H](CCc3ccccc3)C(=O)N2N1C(=O)c1ccccc1	-1.6	-3.2	.	.	.
O=[N+]([O-])c1ccc(NCCCN2CCC(C(O)(c3ccccc3)c3ccccc3)CC2)cc1	-6.5	-0.7	.	.	.
CS(=O)(=O)Nc1cccc(C2=NN(S(=O)(=O)c3ccccc3)C(c3ccco3)C2)c1 (stereo unspecified)	-4.6	-3.8	31.9*	-7.2	-5.8
COc1ccc(CN2C[C@]3(C=C(C)Cn4c(=O)n(-c5ccccc5)c(=O)n43)N=C2NC(=O)c2ccccc2)c(OC)c1	4.1	-4.3	.	.	.
CCC(C)C(=O)Nc1nc(C)c(-c2csc(Nc3cc(OC)ccc3OC)n2)s1 (stereo unspecified)	-4.5	-2.2	10.6	2.5	.
COC(=O)C1=C(C)N(Cc2cccc(C(F)(F)F)c2)C(=NCc2ccc(C(F)(F)F)cc2)NC1c1ccc(C(F)(F)F)cc1 (stereo unspecified)	-6.2	-7.2	32.5*	19.3	15.6
COc1ccc(CNC(=O)CCS(=O)(=O)c2ccc3c(c2)NC(=O)CS3)cc1	-0.2	-7.8	25.1*	1.1	-3.2
Cc1c(NS(=O)(=O)c2ccc([N+](=O)[O-])cc2)c(=O)n(-c2ccccc2)n1C	3.3	0.6	1.1	15.4	.
Cc1ccc(NC(=O)CCC2CC(C)(C)OC2=O)cc1 (stereo unspecified)	-2.6	-2.3	-8.1	-14.7	.
Nc1nc(/C=C/c2cccnc2)nc(-c2ccccc2O)n1	2.3	-6.7	36.6*	12.1	25.3*
Cc1cc(C)c(NC(=O)CSc2nc3ccc(NC(=O)CSc4nnnn4Cc4ccccc4)cc3s2)c(C)c1	3.4	8.8	24.8*	-10.4	5.0
Nc1[nH]c(C(=O)c2ccccc2)c(-c2ccccc2C(F)(F)F)c1C(=O)NCCc1c[nH]c2ccccc12	-13.9	-1.2	24.6*	2.8	11.9
CC(C)C(=O)N1CC[C@H]2[C@H](CCCN2Cc2ccc(F)cc2)C1	1.9	-0.2	.	.	.
CN[C@H]1C[C@H]2c3cc(-c4ccc5c(c4)OCO5)ccc3CCN2C[C@H]1[C@H](C)O	-0.3	7.3	.	.	.
COc1ccccc1NS(=O)(=O)c1cc(NC(=O)c2cc(=O)[nH]c3ccccc23)ccc1N1CCOCC1	-1.7	-8.2	28.0*	15.4	8.8
COc1ccccc1NS(=O)(=O)c1cc(NC(=O)C(C)(C)C)ccc1N1CCOCC1	4.6	-1.7	5.1	-9.5	.
CCC(C)C(=O)Nc1nc(C)c(-c2csc(Nc3cc(Cl)ccc3OC)n2)s1 (stereo unspecified)	-2.9	-7.6	30.6*	9.9	10.0
COc1ccccc1CNC(=O)CSc1nc(N)c(C#N)c(-c2cccs2)c1C#N	11.1	5.3	42.2*	-11.2	30.2*
O=C(Nc1ccc(Cl)cc1)O[C@@H]1CC[C@@]23CCCN2C(=O)CCC[C@H]3C1	5.8	0.0	.	.	.
COc1ccc(NC(=O)c2c3c(nc4ccccc24)CCN(Cc2ccccc2)C3)c(OC)c1	1.9	1.3	24.8*	8.4	6.1
Cc1ccc2nc(SCC(=O)c3ccccc3)nc(=O)n2c1	-2.7	-1.7	36.5*	17.7	47.1*
